ChEMBL document CHEMBL1142300, “4-Aminopyrimidine tetrahydronaphthols: a series of novel vanilloid receptor-1 antagonists with improved solubility properties” (Bioorg Med Chem Lett, 2008)
Values after ≈ are worked out from the molar mass of the structure shown.

What was measured:
[1] = target: Transient receptor potential cation channel subfamily V member 1 (Homo sapiens, UniProt Q8NER1); experiment: Antagonist activity at human TRPV1 expressed in CHO cells assessed as inhibition of capsaicin-induced calcium mobilization; type: functional, cell-based
Chain of Transient receptor potential cation channel subfamily V member 1 (Homo sapiens, UniProt Q8NER1) (Q8NER1 whole entry): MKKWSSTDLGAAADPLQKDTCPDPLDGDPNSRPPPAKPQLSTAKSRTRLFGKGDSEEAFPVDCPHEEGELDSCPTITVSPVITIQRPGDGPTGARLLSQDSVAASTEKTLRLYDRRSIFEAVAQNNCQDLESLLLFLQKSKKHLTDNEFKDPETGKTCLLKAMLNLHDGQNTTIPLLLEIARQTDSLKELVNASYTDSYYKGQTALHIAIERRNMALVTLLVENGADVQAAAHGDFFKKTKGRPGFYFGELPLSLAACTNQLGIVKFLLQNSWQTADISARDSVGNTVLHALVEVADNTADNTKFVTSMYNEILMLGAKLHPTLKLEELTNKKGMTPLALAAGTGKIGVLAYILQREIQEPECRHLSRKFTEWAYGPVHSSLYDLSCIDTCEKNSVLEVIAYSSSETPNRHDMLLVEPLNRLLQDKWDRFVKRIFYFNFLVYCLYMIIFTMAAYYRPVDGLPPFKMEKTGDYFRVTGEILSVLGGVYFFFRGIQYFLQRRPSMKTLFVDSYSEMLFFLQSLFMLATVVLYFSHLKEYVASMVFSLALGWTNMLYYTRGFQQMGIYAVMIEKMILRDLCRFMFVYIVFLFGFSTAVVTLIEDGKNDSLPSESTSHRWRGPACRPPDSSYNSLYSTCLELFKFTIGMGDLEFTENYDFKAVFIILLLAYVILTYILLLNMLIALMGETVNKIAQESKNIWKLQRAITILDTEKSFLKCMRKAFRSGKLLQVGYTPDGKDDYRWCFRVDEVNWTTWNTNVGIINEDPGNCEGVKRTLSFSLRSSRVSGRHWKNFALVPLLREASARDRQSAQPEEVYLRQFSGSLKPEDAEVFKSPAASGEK
Method in brief: (§1)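 Inhibition of capsaicin-evoked 45Ca2+ uptake into CHO cells stably expressing human or rat TRPV1; IC50 taken as mean of at least three measurements ± SEM. Compounds were also run separately for agonist activity.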

[2] = target: Transient receptor potential cation channel subfamily V member 1 (Rattus norvegicus, UniProt O35433); experiment: Antagonist activity at rat TRPV1 expressed in CHO cells assessed as inhibition of capsaicin-induced calcium mobilization; type: functional, cell-based; method in brief: as §1
Chain of Transient receptor potential cation channel subfamily V member 1 (Rattus norvegicus, UniProt O35433) (O35433 whole entry): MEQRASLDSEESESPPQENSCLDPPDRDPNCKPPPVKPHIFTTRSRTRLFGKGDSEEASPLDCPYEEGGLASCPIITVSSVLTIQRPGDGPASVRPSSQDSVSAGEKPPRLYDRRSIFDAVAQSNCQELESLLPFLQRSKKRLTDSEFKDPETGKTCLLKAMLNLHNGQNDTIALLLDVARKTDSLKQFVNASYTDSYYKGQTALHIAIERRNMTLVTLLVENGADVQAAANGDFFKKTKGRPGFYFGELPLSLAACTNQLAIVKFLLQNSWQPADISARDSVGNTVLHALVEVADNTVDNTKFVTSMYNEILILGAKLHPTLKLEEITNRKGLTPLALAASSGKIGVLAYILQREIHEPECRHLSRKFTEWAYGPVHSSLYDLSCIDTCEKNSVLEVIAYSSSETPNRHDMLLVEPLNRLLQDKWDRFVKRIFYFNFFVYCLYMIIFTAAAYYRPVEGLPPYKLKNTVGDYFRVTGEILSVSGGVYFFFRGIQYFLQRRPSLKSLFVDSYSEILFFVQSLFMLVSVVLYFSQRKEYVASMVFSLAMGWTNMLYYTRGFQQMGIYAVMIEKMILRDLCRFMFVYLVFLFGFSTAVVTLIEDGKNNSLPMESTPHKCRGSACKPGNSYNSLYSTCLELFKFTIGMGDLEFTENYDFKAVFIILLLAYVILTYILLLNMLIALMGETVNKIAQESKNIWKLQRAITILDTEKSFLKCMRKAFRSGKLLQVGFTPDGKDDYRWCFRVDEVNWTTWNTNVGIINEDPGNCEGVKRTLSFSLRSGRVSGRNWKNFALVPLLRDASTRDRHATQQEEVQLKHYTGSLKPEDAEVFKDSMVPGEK

[3] = Bioavailability in rat at 5 mg/kg, po; type: ADME, organism-based; settings: in vivo
[4] = AUC in rat at 5 mg/kg, po; type: ADME, organism-based; set-up: dose 5 mg/kg, route oral; settings: plasma
[5] = Solubility in phosphate buffered saline at pH 7.4; type: physicochemical
Method in brief: (§2)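 Thermodynamic solubility determined on a high-throughput automated platform in three aqueous media: 0.01 N HCl, phosphate-buffered saline pH 7.4, and simulated intestinal fluid pH 6.8.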

[6] = (§3) Half life in iv dosed rat; type: ADME, organism-based; settings: in vivo
[7] = Solubility in aqueous 0.01 N HCL; type: physicochemical; method in brief: as §2
[8] = Clearance in iv dosed rat; type: ADME, organism-based; settings: in vivo
[9] = Solubility in simulated intestinal fluid at pH 6.8; type: physicochemical; method in brief: as §2
Rattus norvegicus = experiment: as §3; type: ADME, organism-based; settings: in vivo
[10] = AUC in rat at 3 mg/kg, po; type: ADME, organism-based; set-up: dose 3 mg/kg, route oral; settings: plasma
[11] = aqueous 0.01 N HCl, read-out: Solubility
[12] = simulated intestinal fluid, read-out: Solubility

Which IC50 [1] does the source give for `CSc1cccc(NC(=O)Nc2cccc3ccc(O)cc23)c1` here?
The IC50 was 13 nM.

And the IC50 [2]?
Its IC50 is 35 nM.

With `OC1CCc2c(Cl)ccc(Nc3cc(-c4ccc(C(F)(F)F)cc4)ncn3)c2C1` (centres undefined) as the compound, how does the bioavailability [3] read?
The bioavailability was 34%.

And the AUC [4]?
Its AUC is 3400 ng·h/mL.

For `OC1CCc2c(Br)ccc(Nc3cc(-c4ccc(C(F)(F)F)cc4)ncn3)c2C1` (centres undefined), which bioavailability [3] is on record?
Its bioavailability is 60%.

What about the Solubility ([5]; phosphate buffered saline, read-out: Solubility) of the same compound?
Its Solubility is 7.7 µg/mL (≈ 16.6 µM).

And the IC50 [1]?
Its IC50 is 2.1 nM.

And the half-life [6]?
The half-life was 5.5 h.

What about the AUC [4] of the same compound?
The AUC was 7600 ng·h/mL.

And the Solubility [7, 11]?
Its Solubility is 7.2 µg/mL (≈ 15.5 µM).

And the clearance [8]?
Its clearance is 6.5 mL/min/kg.

What about the Solubility [9, 12] of the same compound?
Its Solubility is 73 µg/mL (≈ 157 µM).

What about the IC50 [2] of the same compound?
The IC50 was 9.6 nM.

For `OC1CCc2cccc(Nc3cc(-c4ccc(C(F)(F)F)cc4)ncn3)c2C1` (single isomer, unassigned; (+)), which Solubility ([5]; buffer) is on record?
The Solubility was 5.6 µg/mL (≈ 14.5 µM).

What about the IC50 [1] of the same compound?
Its IC50 is 0.58 nM.

And the t1/2 (Rattus norvegicus)?
The t1/2 was 1.2 h.

What about the Solubility ([7]; buffer) of the same compound?
The Solubility was 180 µg/mL (≈ 467 µM).

What about the Solubility ([9]; simulated gi fluid) of the same compound?
Its Solubility is 60 µg/mL (≈ 156 µM).

And the IC50 [2]?
Its IC50 is 5.7 nM.

With `OC1CCc2cccc(Nc3cc(-c4ccc(C(F)(F)F)cc4)ncn3)c2C1` (single isomer, unassigned; (-)) as the compound, how does the Solubility ([5]; buffer) read?
The Solubility was 9.1 µg/mL (≈ 23.6 µM).

What about the IC50 [1] of the same compound?
The IC50 was 0.62 nM.

What about the half-life [6] of the same compound?
Its half-life is 0.9 h.

And the Solubility [7, 11]?
Its Solubility is 160 µg/mL (≈ 415 µM).

And the clearance [8]?
Its clearance is 96.7 mL/min/kg.

And the Solubility [9, 12]?
The Solubility was 85 µg/mL (≈ 221 µM).

And the IC50 [2]?
Its IC50 is 5.5 nM.

What does the source list for `OC1CCc2cccc(Nc3cc(-c4ccc(C(F)(F)F)cc4)ncn3)c2C1` (stereo in doubt; 4)?
Solubility ([5]; buffer): 23 µg/mL (≈ 59.7 µM); IC50 [1]: 0.65 nM; Solubility ([7]; buffer): 190 µg/mL (≈ 493 µM); IC50 [2]: 3.1 nM

For `CC(=O)Nc1nc2c(Oc3cc(-c4ccc(C(F)(F)F)cc4)ncn3)cccc2s1` [AMG-517], which AUC [10] is on record?
The AUC was 5300 ng·h/mL.

What about the Solubility ([5]; buffer) of the same compound?
Its Solubility is < 0.1 µg/mL.

What about the Solubility ([7]; buffer) of the same compound?
The Solubility was < 0.1 µg/mL.

And the Solubility ([9]; simulated gi fluid)?
The Solubility was 0.66 µg/mL (≈ 1.53 µM).
